Experimental data published in ChEMBL document CHEMBL1287654, “Anticancer activity of N-bis(trifluoromethyl)alkyl-N'-(polychlorophenyl) and N'-(1,2,4-triazolyl) ureas” (2010).

How the values were obtained:
Assay type in all cases: functional
[1] = Growth inhibition of human renal cancer cell after 48 hrs by sulforhodamine B assay; details: Cancer cell lines
Method in brief: (§1)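 Subpanel median growth inhibitory concentration: the average sensitivity of each tumor-type subpanel of the NCI 60-cell-line panel, derived from per-cell-line GI50 values. GI50 values came from a five log dose range and are expressed as log molar concentration for 50% net growth inhibition.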

[2] = tested on: MCF7; assay: Growth inhibition of human MCF7 cells after 48 hrs by sulforhodamine B assay; details: MCF7, 48 h
Method in brief: (§2)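 NCI 60-cell-line main test over a five-log dose range. GI50 is the molar concentration giving half-growth inhibition, reported as log molar. Subpanel values are median GI50 across that subpanel's lines. Where 50% inhibition was not reached within the tested interval, the highest tested concentration was used.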

[3] = tested on: HOP-92; assay: Growth inhibition of human HOP92 cells after 48 hrs by sulforhodamine B assay; details: HOP-92, 48 h; method in brief: as §2
[4] = tested on: OVCAR-3; assay: Growth inhibition of human OVCAR-3 cells after 48 hrs by sulforhodamine B assay; details: OVCAR-3, 48 h; method in brief: as §2
[5] = tested on: SN12C; assay: Growth inhibition of human SN12C cells after 48 hrs by sulforhodamine B assay
Method in brief: (§3)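 NCI 60-cell-line main screen across nine tumor types, with five log dose range per compound. GI50 is the molar concentration giving half growth inhibition, reported as the log of the molar concentration that inhibits 50% net cell growth.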

[6] = tested on: CCRF-CEM; assay: Growth inhibition of human CCRF-CEM cells after 48 hrs by sulforhodamine B assay; method in brief: as §2
[7] = tested on: SK-OV-3; assay: Growth inhibition of human SKOV3 cells after 48 hrs by sulforhodamine B assay; details: SK-OV-3, 48 h; method in brief: as §2
[8] = Growth inhibition of human CNS cancer cell after 48 hrs by sulforhodamine B assay; details: Cancer cell lines; method in brief: as §2
[9] = tested on: OVCAR-8; assay: Growth inhibition of human OVCAR8 cells after 48 hrs by sulforhodamine B assay; details: OVCAR-8, 48 h; method in brief: as §2
[10] = Growth inhibition of human non-small lung cancer cell after 48 hrs by sulforhodamine B assay; details: Cancer cell lines; method in brief: as §1
[11] = tested on: EKVX; assay: Growth inhibition of human EKVX cells after 48 hrs by sulforhodamine B assay; method in brief: as §2
[12] = tested on: NCI/ADR-RES; assay: Growth inhibition of human NCI/ADR-RES cells after 48 hrs by sulforhodamine B assay; method in brief: as §2
[13] = tested on: NCI-H322M; assay: Growth inhibition of human NCI-H322M cells after 48 hrs by sulforhodamine B assay; method in brief: as §2
[14] = tested on: SNB-19; assay: Growth inhibition of human SNB19 cells after 48 hrs by sulforhodamine B assay; details: SNB-19, 48 h; method in brief: as §3
[15] = tested on: HOP-62; assay: Growth inhibition of human HOP62 cells after 48 hrs by sulforhodamine B assay; details: HOP-62, 48 h; method in brief: as §2
[16] = tested on: OVCAR-5; assay: Growth inhibition of human OVCAR5 cells after 48 hrs by sulforhodamine B assay; details: OVCAR-5, 48 h; method in brief: as §2
[17] = Growth inhibition of human colon cancer cell after 48 hrs by sulforhodamine B assay; details: Cancer cell lines; method in brief: as §1
[18] = Growth inhibition of human Hs 578T cells after 48 hrs by sulforhodamine B assay; method in brief: as §2
[19] = tested on: MDA-MB-435; assay: Growth inhibition of human MDA-MB-435 cells after 48 hrs by sulforhodamine B assay; details: MDA-MB-435, 48 h; method in brief: as §2
[20] = tested on: KM12; assay: Growth inhibition of human KM12 cells after 48 hrs by sulforhodamine B assay; details: KM12, 48 h; method in brief: as §2
[21] = Growth inhibition of human prostate cancer cell after 48 hrs by sulforhodamine B assay; details: Cancer cell lines; method in brief: as §1
[22] = tested on: CAKI-1; assay: Growth inhibition of human Caki1 cells after 48 hrs by sulforhodamine B assay; details: CAKI-1, 48 h; method in brief: as §2
[23] = tested on: NCI-H522; assay: Growth inhibition of human NCI-H522 cells after 48 hrs by sulforhodamine B assay; details: NCI-H522, 48 h; method in brief: as §2
[24] = tested on: MDA-N; assay: Growth inhibition of human MDA-N cells after 48 hrs by sulforhodamine B assay; method in brief: as §2
[25] = Growth inhibition of human ovarian cancer cell after 48 hrs by sulforhodamine B assay; details: Cancer cell lines; method in brief: as §1
[26] = tested on: HCT-15; assay: Growth inhibition of human HCT15 cells after 48 hrs by sulforhodamine B assay; details: HCT-15, 48 h; method in brief: as §2
[27] = tested on: SF-295; assay: Growth inhibition of human SF295 cells after 48 hrs by sulforhodamine B assay; details: SF-295, 48 h; method in brief: as §2
[28] = tested on: U-251; assay: Growth inhibition of human U251 cells after 48 hrs by sulforhodamine B assay; details: U-251, 48 h; method in brief: as §3
[29] = tested on: T47D; assay: Growth inhibition of human T47D cells after 48 hrs by sulforhodamine B assay; method in brief: as §3

Work on `CCC(NC(=O)Nc1cc(Cl)ccc1Cl)(C(F)(F)F)C(F)(F)F` yielded a GI50 [1] of 3.89 µM, a GI50 [2] of 7.24 µM and a GI50 [3] of 4.68 µM. It also gave a GI50 [4] of 3.09 µM, a GI50 [5] of 2.82 µM and a GI50 [6] of 4.07 µM. The GI50 [7] was 10.7 µM, the GI50 [8] was 4.47 µM and the GI50 [9] was 5.25 µM. For the same molecule, the GI50 [10] was 3.72 µM, the GI50 [11] was 3.16 µM and the GI50 [12] was 4.17 µM. It also gave a GI50 [13] of 1.78 µM, a GI50 [14] of 4.68 µM and a GI50 [15] of 10.7 µM. It also gave a GI50 [16] of 4.79 µM, a GI50 [17] of 4.68 µM and a GI50 [18] of 5.25 µM. The GI50 [19] was 5.13 µM, the GI50 [20] was 4.07 µM and the GI50 [21] was 3.16 µM. For the same molecule, the GI50 [22] was 4.57 µM, the GI50 [23] was 2.82 µM and the GI50 [24] was 4.17 µM. For the same molecule, the GI50 [25] was 5.5 µM, the GI50 [26] was 4.07 µM and the GI50 [27] was 3.47 µM. It also gave a GI50 [28] of 2.95 µM.

For `CC(NC(=O)Nc1cc(Cl)ccc1Cl)(C(F)(F)F)C(F)(F)F`, the GI50 [1] was 15.1 µM, the GI50 [2] was 11.7 µM and the GI50 [3] was 6.92 µM. It also gave a GI50 [4] of 4.17 µM, a GI50 [5] of 8.71 µM and a GI50 [7] greater than 100 µM. The GI50 [8] was 20 µM, the GI50 [10] was 9.77 µM and the GI50 [29] was 3.47 µM. It also gave a GI50 [12] of 5.89 µM, a GI50 [14] greater than 100 µM and a GI50 [15] of 63.1 µM. For the same molecule, the GI50 [16] was greater than 100 µM, the GI50 [17] was 7.08 µM and the GI50 [18] was 3.16 µM. It also gave a GI50 [19] greater than 100 µM, a GI50 [20] of 4.37 µM and a GI50 [21] of 5.75 µM. It also gave a GI50 [22] of 19.1 µM, a GI50 [23] of 3.09 µM and a GI50 [24] greater than 100 µM. For the same molecule, the GI50 [25] was 24 µM and the GI50 [27] was 3.47 µM.
